Measured values published in ChEMBL document CHEMBL4396951, “Optimization and anti-inflammatory evaluation of methyl gallate derivatives as a myeloid differentiation protein 2 inhibitor” (Bioorg Med Chem, 2019).
Calls of active or inactive are those of the source. The calls are words filed in the database; no cut-off is given here.

Assays:
[1] = test system: Peritoneal macrophage; assay: Antiinflammatory activity in C57BL/6 mouse primary peritoneal macrophages assessed as inhibition of LPS-induced TNFalpha production at 10 uM preincubated for 30 mins followed by LPS stimulation and measured after 24 hrs by sandwich ELISA; format: functional, cell-based
Procedure, shortened: (§1)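 Thioglycollate-elicited mouse peritoneal macrophages in RPMI-1640/10% FBS. Compound pretreatment for 30 min (10 μM for single-point screening, graded concentrations for dose-response), then 0.5 μg/mL LPS for 24 h. TNF-α and IL-6 in culture medium measured by sandwich ELISA and normalized to total protein in cell lysates; n = 3.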

[2] = test system: Peritoneal macrophage; assay: Antiinflammatory activity in C57BL/6 mouse primary peritoneal macrophages assessed as inhibition of LPS-induced IL-6 production at 10 uM preincubated for 30 mins followed by LPS stimulation and measured after 24 hrs by sandwich ELISA; format: functional, cell-based; procedure, shortened: as §1

Row | Compound | inhibition [1] | inhibition [2]
1 | COc1ccc(OC)c(/C=C/C(=O)Nc2ccc3c(c2)CCC3)c1 | Active | Active
2 | COc1ccccc1CNC(=O)c1cc(O)c(O)c(O)c1 | Active | Active
3 | O=C(Nc1ccccc1)c1cc(O)c(O)c(O)c1 | Active | Active
4 | O=C(/C=C/c1ccccc1C(F)(F)F)Nc1ccc2c(c1)CCC2 | Active | Active
5 | O=C(Nc1ccc2c(c1)CCC2)c1cc(Cl)nc(Cl)c1 | Active | Active
6 | O=C(Nc1ccc2c(c1)CCC2)c1cccc(N2CCCC2)c1 | Active | Active
7 | COc1ccc(NC(=O)c2cc(O)c(O)c(O)c2)cc1 | Active | Active
8 | COc1ccc(/C=C/C(=O)Nc2ccc3c(c2)CCC3)cc1O | Active | Active
9 | O=C(/C=C/c1cccc(OC(F)(F)F)c1)Nc1ccc2c(c1)CCC2 | Active | Active
10 | O=C(Nc1ccc2c(c1)CCC2)c1cc2ccccc2[nH]1 | Active | Active
11 | COc1ccc(CNC(=O)c2cc(O)c(O)c(O)c2)cc1OC | Active | Active
12 | CC(=O)N1CCc2cc(NC(=O)c3cc(O)c(O)c(O)c3)ccc21 | Active | Active
13 | COc1cc(CC(=O)Nc2ccc3c(c2)CCC3)cc(OC)c1 | Active | Active
14 | Cc1ncsc1C(=O)Nc1ccc2c(c1)CCC2 | Active | Active
15 | O=C(Nc1ccc2cc[nH]c2c1)c1cc(O)c(O)c(O)c1 | Active | Active
16 | O=C(Nc1ccc(F)cc1)c1cc(O)c(O)c(O)c1 | Active | Active
17 | COc1cc(/C=C/C(=O)Nc2ccc3c(c2)CCC3)cc(OC)c1O | Active | Active

Row | Compound | inhibition [1] | inhibition [2]
18 | O=C(CCCc1c[nH]c2ccccc12)Nc1ccc2c(c1)CCC2 | Active | Active
19 | CN1CCN(Cc2ccc(NC(=O)c3cc(O)c(O)c(O)c3)cc2)CC1 | Active | Active
20 | CN1CCN(c2ccc(NC(=O)c3cc(O)c(O)c(O)c3)cc2)CC1 | Active | Active
21 | COc1cc(NC(=O)c2cc(O)c(O)c(O)c2)cc(OC)c1 | Active | Active
22 | CN(C)c1cccc(C(=O)Nc2ccc3c(c2)CCC3)c1 | Active | Active
23 | O=C(Nc1ccc2c(c1)CCC2)c1cccc(N2CCOCC2)c1 | Active | Active
24 | O=C(Cc1ccc([N+](=O)[O-])cc1[N+](=O)[O-])Nc1ccc2c(c1)CCC2 | Active | Active
25 | COc1ccc(/C=C/C(=O)Nc2ccc3c(c2)CCC3)cc1OC | Active | Active
26 | O=C(Nc1ccc(N2CCOCC2)cc1)c1cc(O)c(O)c(O)c1 | Active | Active
27 | O=C(Nc1ccc2c(c1)CCC2)c1ccccc1C(F)(F)F | Active | Active
28 | Cc1ccc(C(=O)Nc2ccc3c(c2)CCC3)s1 | Active | Active
29 | COc1cc(/C=C/C(=O)Nc2ccc3c(c2)CCC3)cc(OC)c1OC | Active | Active
30 | O=C(Nc1ccc2c(c1)CCC2)c1ccc(Cl)c([N+](=O)[O-])c1 | Active | Active
31 | CCN(CC)c1ccc(C(=O)Nc2ccc3c(c2)CCC3)cc1 | Active | Active
32 | O=C(Nc1ccc2c(c1)CCC2)c1c(Cl)cccc1Cl | Active | Active
33 | CC(=O)Nc1ccc(C(=O)Nc2ccc3c(c2)CCC3)cc1 | Active | Active
